Experimental data reported in ChEMBL document CHEMBL4138246, “Natural product inspired library synthesis - Identification of 2,3-diarylbenzofuran and 2,3-dihydrobenzofuran based inhibitors of Chlamydia trachomatis” (Eur J Med Chem, 2018).

Assays:
Chlamydia trachomatis [1] = assay: Antichlamydial activity against Chlamydia trachomatis serovar L2 454/Bu infected in human HeLa 299 cells assessed as reduction in number of inclusion bodies measured after 44 to 48 hrs by DAPI staining-based HCS assay; type: functional, organism-based
Outline: (§1)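 HeLa299 cells are seeded at 15,000/well, cultured overnight at 37 °C with 5% CO2 in RPMI with 10% FBS and 2 mM […], then infected with serovar L2 454/Bu at MOI about 0.3 in HBSS. At 1 h the inoculum is replaced with medium containing 0.5% DMSO and 1:1 serial dilutions of compound over eleven concentrations. After 44–48 h, cells are fixed in methanol for 5 min. Inclusions are stained with rabbit anti-Chlamydia antibody, a FITC secondary, and DAPI. Inclusions over 130 µm² are counted by automated imaging and expressed as % of DMSO-control inclusions. IC50 is from nonlinear regression of at least three independent experiments.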

[2] = Cytotoxicity against human HeLa 299 cells assessed as cell viability at 25 uM after 48 hrs by XTT assay relative to control; type: cell-based; settings: read-out: Activity
Outline: (§2)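 HeLa299 cells are seeded at 7000/well and cultured overnight in RPMI with 10% FBS and 2 mM […] at 37 °C with 5% CO2. The medium is then swapped for phenol red-free DMEM with 0.5% DMSO, with or without compound at 25 and 50, in at least three replicate wells each, for 48 h. XTT with activation reagent is read after 2.5 h at 475 minus 660 nm, blank-corrected, and expressed as % of DMSO control.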

[3] = Cytotoxicity against human HeLa 299 cells assessed as cell viability at 50 uM after 48 hrs by XTT assay relative to control; type: cell-based; settings: for viability at 48 h, 50 µM: HeLa 299 cells, read-out: Activity; for Activity: 48 h, 50 µM; outline: as §2
Chlamydia trachomatis [4] = assay: Antichlamydial activity against Chlamydia trachomatis serovar L2 infected in human HeLa 299 cells assessed as reduction in number of inclusion bodies measured after 44 to 48 hrs by DAPI staining-based HCS assay; type: functional, organism-based; outline: as §1
[5] = Cytotoxicity against human HeLa 299 cells assessed as reduction in cell viability at 25 uM after 48 hrs by XTT assay
Chlamydia trachomatis [6] = assay: Antichlamydial activity against Chlamydia trachomatis serovar A […] infected in human HeLa 299 cells assessed as reduction in number of inclusion bodies measured after 44 to 48 hrs by DAPI staining-based HCS assay; type: functional, organism-based
Chlamydia trachomatis [7] = assay: Antichlamydial activity against Chlamydia trachomatis serovar D […] infected in human HeLa 299 cells assessed as reduction in number of inclusion bodies measured after 44 to 48 hrs by DAPI staining-based HCS assay; type: functional, organism-based
[8] = Cytotoxicity against human HeLa 299 cells assessed as reduction in cell viability after 48 hrs by XTT assay; type: cell-based; outline: as §2

IC50 (Chlamydia trachomatis [1]; read-out: IC50) [µM] | IC50 (Chlamydia trachomatis [1]; read-out: pIC50 (converted)) [µM] | IC50 (Chlamydia trachomatis [4]) [µM] | IC50 (Chlamydia trachomatis [6]) [µM] | IC50 (Chlamydia trachomatis [7]) [µM] | SMILES | viability at 48 h, 25 µM [2] [%] | viability at 48 h, 50 µM [3] [%] | Activity [5] | Activity [8] | Activity [3] [%]
27 | 27 | – | – | – | COc1ccc(-c2oc3cc(OC)ccc3c2-c2ccc(F)c(F)c2)cc1 | 96 | 101 | – | – | –
– | – | 0.666 | – | – | CC1COc2c(N3CCN(C)CC3)c(F)cc3c(=O)c(C(=O)O)cn1c23 (centres undefined) [OFLOXACIN] | – | – | – | – | –
– | – | – | – | – | COc1ccc(C2c3ccc(OC)cc3OC2c2ccccc2)cc1 (racemic) | – | < 70 | Toxic | – | –
19.8 | 19.9 | – | – | – | COc1cccc(C2Oc3ccc(F)cc3C2c2ccc(F)c(F)c2)c1 (racemic) | 80 | 118 | – | – | –
24.9 | 24.9 | – | – | – | Fc1cccc(C2c3cc(F)ccc3OC2c2ccccc2)c1 (racemic) | 83 | 84 | – | – | –
25.8 | 25.8 | – | – | – | COc1cccc(C2Oc3ccc(F)cc3C2c2ccc3c(c2)OCO3)c1 (racemic) | 88 | 103 | – | – | –
2.7 | 2.73 | 1.81 | 1.34 | 2.19 | COc1ccc(-c2oc3cc(OC)ccc3c2-c2ccnc(F)c2)cc1 | 68 | 93 | – | – | –
27.2 | 27.2 | – | – | – | Fc1ccc(C2c3ccccc3OC2c2ccccc2)cc1F (racemic) | 75 | 87 | – | – | –
– | – | – | – | – | Oc1ccc(-c2oc3ccc(F)cc3c2-c2ccc(O)cc2)cc1 | – | < 70 | Toxic | – | –
– | – | – | – | – | COc1cccc(-c2oc3ccc(F)cc3c2-c2ccc3c(c2)OCO3)c1 | – | < 70 | Toxic | – | –
10.6 | 10.6 | – | – | – | COc1ccc(C2c3ccc(OC)cc3OC2c2cccc(OC)c2)cc1 (racemic) | 76 | 90 | – | – | –
15 | 15 | – | – | – | c1ccc(COc2ccc(-c3oc4ccccc4c3-c3cccnc3)cc2)cc1 | 76 | 82 | – | – | –
15.2 | 15.2 | – | – | – | COc1ccc(-c2oc3ccc(F)cc3c2-c2ccc(OC)cc2)cc1 | 82 | 99 | – | – | –
25.4 | 25.4 | – | – | – | c1ccc(C2Oc3ccccc3C2c2ccccc2)cc1 (racemic) | 72 | 88 | – | – | –
– | – | – | – | – | Oc1ccc(-c2oc3ccc(F)cc3c2-c2ccnc(F)c2)cc1 | 107 | 53 | – | Dose-dependent effect | –
2.4 | 2.44 | 1 | 2.63 | 2.44 | COc1ccc(-c2oc3ccccc3c2-c2cccnc2)cc1 | 82 | 103 | – | – | –
– | – | – | – | – | Oc1ccc(-c2oc3ccccc3c2-c2ccnc(F)c2)cc1 | 90 | 52 | – | Dose-dependent effect | –
1 | 0.998 | 0.581 | 0.079 | 0.7 | COc1cccc(C2Oc3cc(OC)ccc3C2c2ccc(F)c(F)c2)c1 (racemic) | 93 | 95 | – | – | –

IC50 (Chlamydia trachomatis [1]; read-out: IC50) [µM] | IC50 (Chlamydia trachomatis [1]; read-out: pIC50 (converted)) [µM] | IC50 (Chlamydia trachomatis [4]) [µM] | IC50 (Chlamydia trachomatis [6]) [µM] | IC50 (Chlamydia trachomatis [7]) [µM] | SMILES | viability at 48 h, 25 µM [2] [%] | viability at 48 h, 50 µM [3] [%] | Activity [5] | Activity [8] | Activity [3] [%]
– | – | – | – | – | COc1ccc(-c2oc3cc(OC)ccc3c2-c2ccc(F)cc2)cc1 | – | < 70 | Toxic | – | –
23.4 | 23.4 | – | – | – | COc1ccc2c(c1)OC(c1ccccc1)C2c1ccc(F)c(F)c1 (racemic; 38) | 84 | – | – | – | 102
25 | 25 | – | – | – | N#Cc1cccc(C2c3ccccc3OC2c2ccccc2)c1 (racemic) | 90 | 96 | – | – | –
12.8 | 12.8 | – | – | – | COc1ccc(-c2oc3cc(OC)ccc3c2-c2ccc(OC)cc2)cc1 | 106 | 100 | – | – | –
22.1 | 22.1 | – | – | – | COc1ccc(-c2oc3ccccc3c2-c2cccc(F)c2)cc1 | 79 | 84 | – | – | –
8.7 | 8.73 | – | – | – | COc1ccc(-c2oc3ccccc3c2-c2ccc(F)c(F)c2)cc1 | 90 | 96 | – | – | –
– | – | – | – | – | Oc1ccc(-c2oc3ccccc3c2-c2ccc(O)cc2)cc1 | 74 | 32 | – | Dose-dependent effect | –
11.6 | 11.6 | – | – | – | COc1ccc(-c2oc3ccccc3c2-c2ccc(OC)cc2)cc1 | 92 | 94 | – | – | –
– | – | – | – | – | Oc1ccc(-c2oc3ccccc3c2-c2cccnc2)cc1 | 79 | 61 | – | Dose-dependent effect | –
– | – | – | – | – | COc1ccc2c(c1)OC(c1ccccc1)C2c1ccc(F)c(F)c1 (racemic; 39) | – | – | Toxic | – | < 70
– | – | – | – | – | COc1ccc(-c2oc3cc(OC)ccc3c2-c2ccc(C(F)(F)F)cc2)cc1 | 84 | 45 | – | Dose-dependent effect | –
– | – | – | – | – | Oc1ccc(-c2oc3cc(O)ccc3c2-c2ccc(F)cc2)cc1 | 105 | 42 | – | Dose-dependent effect | –
2 | 2.04 | 0.965 | 1.6 | 2.04 | COc1ccc(-c2oc3ccccc3c2-c2ccnc(F)c2)cc1 | 84 | 97 | – | – | –
4.2 | 4.21 | 4.73 | 1.84 | 5.04 | COc1ccc(-c2oc3ccc(F)cc3c2-c2ccnc(F)c2)cc1 | 90 | 103 | – | – | –
– | – | – | – | – | Oc1ccc(-c2oc3cc(O)ccc3c2-c2ccnc(F)c2)cc1 | – | < 70 | Toxic | – | –
– | – | 0.727 | – | – | CC[C@H]1OC(=O)[C@H](C)[C@@H](O[C@H]2C[C@@](C)(OC)[C@@H](O)[C@H](C)O2)[C@H](C)[C@@H](O[C@@H]2O[C@H](C)C[C@H](N(C)C)[C@H]2O)[C@](C)(O)C[C@@H](C)CN(C)[C@H](C)[C@@H](O)[C@]1(C)O [AZITHROMYCIN] | – | – | – | – | –
– | – | – | – | – | Oc1ccc(-c2oc3ccccc3c2-c2cccc(F)c2)cc1 | – | < 70 | Toxic | – | –
